According to ChEMBL document CHEMBL4028886 (J Med Chem, 2017):
Active and inactive are the calls of the source. The calls are words filed in the database; no cut-off is given here.

Tests used:
Rattus norvegicus [1] = assay: Neurotoxicity in Sprague-Dawley rat assessed as grip strength score at 10 mg/kg, ip administered 30 mins prior to test (reference value: 2.4 +/- 1.265); format: toxicity, organism-based; settings: in vivo, 0.5 h
[2] = target: Sodium-dependent serotonin transporter (Homo sapiens, UniProt P31645); assay: Inhibition of re-uptake of [3H]-5-HT at human SERT expressed in HEK293 cells preincubated for 5 mins followed by [3H]-dopamine addition measured after 1 min by liquid scintillation counting; format: cell-based; settings: hek293
[3] = target: Sodium-dependent dopamine transporter (Homo sapiens, UniProt Q01959); assay: Displacement of [3H]WIN 35,428 from human DAT expressed in HEK293 cells at 1 and 3 uM after 30 mins in presence of increasing concentration of cocaine by liquid scintillation counting; format: cell-based
How it was run: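 Intact HEK-DAT cells on PDL-coated plates, in binding buffer (HEPES, NaCl, KCl, CaCl2, MgCl2, 10 μM ZnCl2, glucose, pH 7,3). Incubated with ~10 nM [3H]WIN 35,428, fixed concentrations of test compound and cocaine 0.001–1 μM, 30 min at 25 °C. Nonspecific binding defined with 30 μM mazindol. Cells lysed in 1% SDS and counted by scintillation. Reciprocal of bound (fmol) plotted against cocaine concentration as Dixon plot. Three experiments in triplicate, mean ± SD.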

Rattus norvegicus [4] = assay: Neurotoxicity in Sprague-Dawley rat assessed as effect on local movements at 10 mg/kg, ip administered 30 mins prior to test by open field test relative to control; format: toxicity, organism-based; settings: in vivo, 0.5 h
How it was run: (§1)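 Male Sprague–Dawley rats, 10 per group, given 10 mg/kg ip daily for 10 days and 30 min before each test. DMSO vehicle group as control. Open field arena 100 × 100 cm with 40 cm walls. Animals video-tracked for 10 min.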

Rattus norvegicus [5] = assay: Neurotoxicity in Sprague-Dawley rat assessed as touch escape score at 10 mg/kg, ip administered 30 mins prior to test (reference value: 1.2 +/- 1.033); format: toxicity, organism-based; settings: in vivo, 0.5 h
Rattus norvegicus [6] = assay: Neurotoxicity in Sprague-Dawley rat assessed as effect on time spent in the left open arm at 10 mg/kg, ip administered 30 mins prior to test by elevated plus maze test relative to control; format: toxicity, organism-based; settings: in vivo, 0.5 h
How it was run: (§2)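 Male Sprague–Dawley rats, 10 per group, dosed 10 mg/kg ip daily for 10 days and 30 min before testing. DMSO vehicle controls. Elevated plus maze, rats placed centrally and video-tracked. Recorded: time in closed and open arms, arm entries, path length.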

Rattus norvegicus [7] = assay: Neurotoxicity in Sprague-Dawley rat assessed as tail pinch score at 10 mg/kg, ip administered 30 mins prior to test (reference value: 0.8 +/- 0.788); format: toxicity, organism-based; settings: in vivo, 0.5 h
[8] = target: Sodium-dependent noradrenaline transporter (Homo sapiens, UniProt P23975); assay: Inhibition of re-uptake of [3H]MPP+ at human NET expressed in HEK293 cells preincubated for 5 mins followed by […] addition measured after 3 min by liquid scintillation counting; format: cell-based; settings: hek293
How it was run: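 HEK293 cells stably expressing human DAT or NET, seeded on PDL-coated plates 24 h before. Preincubated 5 min in Krebs–HEPES buffer pH 7.3 with compound at 0.001 μM to 1 mM (DMSO stock diluted in buffer). Substrate then added: 0.2 μM [3H]dopamine for DAT, 1 min; 0.05 μM [3H]MPP+ for NET, 3 min. Room temperature. Uptake stopped with ice-cold buffer. Cells lysed in 1% SDS and counted by scintillation. Unspecific uptake defined with 10 μM mazindol. IC50 by nonlinear regression.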

Rattus norvegicus [9] = assay: Neurotoxicity in Sprague-Dawley rat assessed as transfer arousal score at 10 mg/kg, ip administered 30 mins prior to test (reference value: 3.1 +/- 0.3162); format: toxicity, organism-based; settings: in vivo, 0.5 h
Rattus norvegicus [10] = assay: Neurotoxicity in Sprague-Dawley rat assessed as effect on time spent in closed arm at 10 mg/kg, ip administered 30 mins prior to test by elevated plus maze test relative to control; format: toxicity, organism-based; settings: in vivo, 0.5 h; how it was run: as §2
Rattus norvegicus [11] = assay: Neurotoxicity in Sprague-Dawley rat assessed as pinna reflex score at 10 mg/kg, ip administered 30 mins prior to test (reference value: 1.2 +/- 1.033); format: toxicity, organism-based; settings: in vivo, 0.5 h
Rattus norvegicus [12] = assay: Neurotoxicity in Sprague-Dawley rat assessed as effect on time spent in the left closed arm at 10 mg/kg, ip administered 30 mins prior to test by elevated plus maze test relative to control; format: toxicity, organism-based; settings: in vivo, 0.5 h; how it was run: as §2
Rattus norvegicus [13] = assay: Neurotoxicity in Sprague-Dawley rat assessed as effect on time spent at the margin at 10 mg/kg, ip administered 30 mins prior to test by open field test relative to control; format: toxicity, organism-based; settings: in vivo, 0.5 h; how it was run: as §1
Rattus norvegicus [14] = assay: Neurotoxicity in Sprague-Dawley rat assessed as effect on time spent in open arm at 10 mg/kg, ip administered 30 mins prior to test by elevated plus maze test relative to control; format: toxicity, organism-based; settings: in vivo, 0.5 h; how it was run: as §2
Rattus norvegicus [15] = assay: Neurotoxicity in Sprague-Dawley rat assessed as effect on total distance traveled at 10 mg/kg, ip administered 30 mins prior to test by elevated plus maze test relative to control; format: toxicity, organism-based; settings: in vivo, 0.5 h; how it was run: as §2
Rattus norvegicus [16] = assay: Neurotoxicity in Sprague-Dawley rat assessed as locomotor activity score at 10 mg/kg, ip administered 30 mins prior to test (reference value: 2.6 +/- 0.9661); format: toxicity, organism-based; settings: in vivo, 0.5 h
Rattus norvegicus [17] = assay: Neurotoxicity in Sprague-Dawley rat assessed as effect on time spent on revolving rod at 10 mg/kg, ip administered 30 mins prior to test by rotarod test relative to control; format: toxicity, organism-based; settings: in vivo, 0.5 h
How it was run: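 Male Sprague–Dawley rats, 10 per group, dosed 10 mg/kg ip daily for 10 days and 30 min before testing. DMSO vehicle controls. Rotarod, time spent on the revolving rod recorded.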

Rattus norvegicus [18] = assay: Neurotoxicity in Sprague-Dawley rat assessed as effect on average velocity at 10 mg/kg, ip administered 30 mins prior to test by open field test relative to control; format: toxicity, organism-based; settings: in vivo, 0.5 h; how it was run: as §1
Rattus norvegicus [19] = assay: Neurotoxicity in Sprague-Dawley rat assessed as toe pinch score at 10 mg/kg, ip administered 30 mins prior to test (reference value: 1.8 +/- 0.6325); format: toxicity, organism-based; settings: in vivo, 0.5 h
Rattus norvegicus [20] = assay: Neurotoxicity in Sprague-Dawley rat assessed as effect on total distance traveled at 10 mg/kg, ip administered 30 mins prior to test by open field test relative to control; format: toxicity, organism-based; settings: in vivo, 0.5 h; how it was run: as §1
Rattus norvegicus [21] = assay: Neurotoxicity in Sprague-Dawley rat assessed as effect on resting time at 10 mg/kg, ip administered 30 mins prior to test by elevated plus maze test relative to control; format: toxicity, organism-based; settings: in vivo, 0.5 h; how it was run: as §2
Rattus norvegicus [22] = assay: Neurotoxicity in Sprague-Dawley rat assessed as limb rotation score at 10 mg/kg, ip administered 30 mins prior to test (reference value: 3.3 +/- 0.4830); format: toxicity, organism-based; settings: in vivo, 0.5 h
Rattus norvegicus [23] = assay: Neurotoxicity in Sprague-Dawley rat assessed as piloerection score at 10 mg/kg, ip administered 30 mins prior to test (reference value: 2.1 +/- 0.3162); format: toxicity, organism-based; settings: in vivo, 0.5 h
Rattus norvegicus [24] = assay: Neurotoxicity in Sprague-Dawley rat assessed as visual placing score at 10 mg/kg, ip administered 30 mins prior to test (reference value: 1.9 +/- 0.3162); format: toxicity, organism-based; settings: in vivo, 0.5 h
Rattus norvegicus [25] = assay: Neurotoxicity in Sprague-Dawley rat assessed as effect on number of crossings of the center at 10 mg/kg, ip administered 30 mins prior to test by open field test relative to control; format: toxicity, organism-based; settings: in vivo, 0.5 h; how it was run: as §1
Rattus norvegicus [26] = assay: Neurotoxicity in Sprague-Dawley rat assessed as effect on large movements at 10 mg/kg, ip administered 30 mins prior to test by open field test relative to control; format: toxicity, organism-based; settings: in vivo, 0.5 h; how it was run: as §1

Sodium-dependent serotonin transporter, sequence (P31645 whole entry): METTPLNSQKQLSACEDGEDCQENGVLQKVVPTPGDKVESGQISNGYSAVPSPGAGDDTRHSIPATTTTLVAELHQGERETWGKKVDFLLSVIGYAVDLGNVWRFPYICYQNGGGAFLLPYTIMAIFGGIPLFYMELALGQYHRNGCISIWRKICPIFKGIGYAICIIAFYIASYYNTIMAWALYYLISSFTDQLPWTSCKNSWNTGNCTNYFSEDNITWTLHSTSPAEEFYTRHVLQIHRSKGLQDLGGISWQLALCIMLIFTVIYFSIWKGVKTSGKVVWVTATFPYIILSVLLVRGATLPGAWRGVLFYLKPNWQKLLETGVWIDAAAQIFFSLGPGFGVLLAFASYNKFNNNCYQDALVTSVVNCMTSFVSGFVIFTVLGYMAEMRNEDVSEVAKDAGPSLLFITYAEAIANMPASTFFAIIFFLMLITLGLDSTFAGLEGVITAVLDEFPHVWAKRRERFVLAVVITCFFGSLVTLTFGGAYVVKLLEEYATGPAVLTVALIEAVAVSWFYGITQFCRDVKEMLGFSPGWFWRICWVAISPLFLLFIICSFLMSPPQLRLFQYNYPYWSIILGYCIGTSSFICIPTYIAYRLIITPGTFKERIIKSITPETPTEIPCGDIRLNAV
Sodium-dependent noradrenaline transporter, sequence (P23975 whole entry): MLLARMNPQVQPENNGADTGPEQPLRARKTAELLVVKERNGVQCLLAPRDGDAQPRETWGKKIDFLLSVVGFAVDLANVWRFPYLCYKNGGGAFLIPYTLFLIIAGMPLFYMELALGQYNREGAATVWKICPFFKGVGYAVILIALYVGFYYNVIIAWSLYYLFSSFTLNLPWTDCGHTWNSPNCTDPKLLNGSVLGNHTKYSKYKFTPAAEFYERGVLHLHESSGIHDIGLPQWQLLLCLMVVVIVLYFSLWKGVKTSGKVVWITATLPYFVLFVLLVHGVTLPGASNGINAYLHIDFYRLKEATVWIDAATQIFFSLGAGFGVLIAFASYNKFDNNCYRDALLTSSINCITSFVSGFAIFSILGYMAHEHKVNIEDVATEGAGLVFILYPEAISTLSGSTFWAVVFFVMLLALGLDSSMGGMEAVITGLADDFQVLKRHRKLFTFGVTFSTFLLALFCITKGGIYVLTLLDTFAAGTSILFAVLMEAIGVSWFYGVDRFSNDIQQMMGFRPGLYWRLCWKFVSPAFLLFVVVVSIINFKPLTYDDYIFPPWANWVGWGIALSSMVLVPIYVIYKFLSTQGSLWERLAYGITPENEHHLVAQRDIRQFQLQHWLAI
Sodium-dependent dopamine transporter, sequence (Q01959 whole entry): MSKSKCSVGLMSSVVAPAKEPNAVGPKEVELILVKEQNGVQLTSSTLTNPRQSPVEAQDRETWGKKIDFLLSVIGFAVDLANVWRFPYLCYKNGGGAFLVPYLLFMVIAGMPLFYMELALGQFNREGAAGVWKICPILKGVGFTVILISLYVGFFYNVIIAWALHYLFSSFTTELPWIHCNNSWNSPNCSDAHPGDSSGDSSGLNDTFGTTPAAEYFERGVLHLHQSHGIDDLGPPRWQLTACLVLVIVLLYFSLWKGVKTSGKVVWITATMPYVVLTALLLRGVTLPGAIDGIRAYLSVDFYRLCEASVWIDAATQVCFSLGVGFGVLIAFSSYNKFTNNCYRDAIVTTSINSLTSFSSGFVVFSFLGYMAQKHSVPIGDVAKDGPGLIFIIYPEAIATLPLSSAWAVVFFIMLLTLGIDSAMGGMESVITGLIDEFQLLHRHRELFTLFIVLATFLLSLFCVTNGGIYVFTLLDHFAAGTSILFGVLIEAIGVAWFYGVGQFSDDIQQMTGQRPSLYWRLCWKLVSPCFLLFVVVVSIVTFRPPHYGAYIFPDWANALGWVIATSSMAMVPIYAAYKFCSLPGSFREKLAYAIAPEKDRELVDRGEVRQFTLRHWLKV

In the case of `[O-][S+](Cc1cccs1)C(c1ccccc1)c1ccccc1` (stereo unspecified), the Activity (Rattus norvegicus [1]) is reported as 3, the IC50 [2] is reported as “Not Active” and the inhibition [3] is reported as “Active”. The Activity (Rattus norvegicus [4]) was “Non-Toxic”, the Activity (Rattus norvegicus [5]) was 1.2 and the Activity (Rattus norvegicus [6]) was “Non-Toxic”. For the same compound, the Activity (Rattus norvegicus [7]) was 0.9, the IC50 [8] was “Not Active” and the Activity (Rattus norvegicus [9]) was 3.2. The Activity (Rattus norvegicus [10]) was “Non-Toxic”, the Activity (Rattus norvegicus [11]) was 1.4 and the Activity (Rattus norvegicus [12]) was “Non-Toxic”. For the same compound, the Activity (Rattus norvegicus [13]) was “Non-Toxic”, the Activity (Rattus norvegicus [14]) was “Non-Toxic” and the Activity (Rattus norvegicus [15]) was “Non-Toxic”. The Activity (Rattus norvegicus [16]) was 2.6, the Activity (Rattus norvegicus [17]) was “Non-Toxic” and the Activity (Rattus norvegicus [18]) was “Non-Toxic”. The Activity (Rattus norvegicus [19]) was 1.6, the Activity (Rattus norvegicus [20]) was “Non-Toxic” and the Activity (Rattus norvegicus [21]) was “Non-Toxic”. For the same compound, the Activity (Rattus norvegicus [22]) was 3.4, the Activity (Rattus norvegicus [23]) was 2.2 and the Activity (Rattus norvegicus [24]) was 1.7. The Activity (Rattus norvegicus [25]) was “Non-Toxic” and the Activity (Rattus norvegicus [26]) was “Non-Toxic”.
